Measurements published in article PMC4475676 (Biochemistry, 2015).

Assays:
[1] = tested on: peptide substrate; experiment: NMR titration binding affinity
How it was run: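 500 μM 15N-labeled wild-type or mutant protein titrated with 0, 0.1, 0.2, 0.5, 1 and 2 mM peptide. 15N HSQC recorded at 900 MHz. Shift changes of perturbed peaks were fit individually to a quadratic single-site binding equation. Peaks fitting with r² > 0.99 (fast exchange) were then fit globally for one KD per protein. Protein and peptide were in 50 mM Na2HPO4, 1 mM DTT, 1 mM EDTA, pH 6.5.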

[2] = tested on: peptide substrate; experiment: ZZ-exchange NMR catalytic efficiency; format: biochemical
How it was run: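 ZZ-exchange NMR used 1 mM 15N-labeled peptide with unlabeled enzyme, 20 μM at 0–20 °C or 1 μM at 30–45 °C. kex_eff came from time-dependent cross-peak build-up, with fit errors from a single experiment. Catalytic-Arg mutants used 100 μM protein at 30 °C with a 0.768 s mixing time. For these, the cis-peak to cross-peak intensity ratio stood in for turnover.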

[3] = denatures entirely; cited from earlier work
[4] = tested on: CypA; settings: cited from earlier work
[5] = tested on: GeoCyp; settings: cited from earlier work

Substance: CypA^A103R: CypA swap mutant, Ala 103 to Arg
- effect of swap mutation on peptide binding ([1]; relative to wild type, NMR titration): strengthened
- effect of swap mutation on catalytic efficiency ([2]; relative to wild type, ZZ-exchange, 20 μM protein): less

Substance: CypA^R55A: CypA with mutation of the catalytic arginine Arg 55 to alanine
- catalysis after mutation of catalytic arginine ([2]; 100 μM protein, 1 mM peptide, 30 °C): nearly, but not entirely, ablates catalysis

Substance: CypA^WT: prototypical human cyclophilin A, mesophilic peptidyl-prolyl isomerase
- temperature dependence of binding affinity for the peptide [1]: highly temperature-dependent
- turnover at 45 °C compared between CypA and GeoCyp ([2]; 45 °C, 1 μM protein, 1 mM peptide): comparable rate
- Tm / denaturation temperature [3]: 51 °C

Substance: GSFGPDLRAGD [peptide substrate]
- isomerization of G-P peptide bond by CypA [4]: readily isomerized
- isomerization of G-P peptide bond by GeoCyp [5]: readily isomerized
